ChEMBL document CHEMBL3102723, “Design, synthesis and anti-inflammatory evaluation of novel 5-benzylidene-3,4-dihalo-furan-2-one derivatives” (Eur J Med Chem, 2014)
The source made the active and inactive calls. The calls are words filed in the database; no cut-off is given here.

Experiments:
[1] = Cytotoxicity against mouse RAW264.7 cells assessed as cell viability at 5 uM after 48 hrs by MTT assay relative to control; format: cell-based; settings: read-out: Activity
Procedure, shortened: (§1)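 MTT assay. RAW264.7 cells at 4 × 10^3 cells/well, cultured 16 h, then exposed to compounds diluted in DMEM for 48 h. MTT (0.5 mg/mL) added for 4 h, formazan dissolved in DMSO, OD570 read. Viability = compound OD570/blank OD570 × 100%, with the medium-only blank set as 100%. Three independent experiments.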

RAW264.7 [2] = experiment: Antiinflammatory activity in mouse RAW264.7 cells assessed as inhibition of LPS-induced nitric oxide release at 10 uM treated 2 hrs before LPS challenge measured after 48 hrs by Griess assay relative to control; format: functional
RAW264.7 [3] = experiment: Antiinflammatory activity in mouse RAW264.7 cells assessed as inhibition of LPS-induced TNF-alpha release at 10 uM treated 2 hrs before LPS challenge measured after 12 hrs by ELISA (reference value: 11.8 +/- 1.2 pg/ml); format: functional
RAW264.7 [4] = experiment: Antiinflammatory activity in mouse RAW264.7 cells assessed as inhibition of LPS-induced IL-6 release at 10 uM treated 2 hrs before LPS challenge measured by ELISA; format: functional, cell-based; settings: TDE = time-dependent effect
RAW264.7 [5] = experiment: Antiinflammatory activity in mouse RAW264.7 cells assessed as inhibition of LPS-induced TNF-alpha release at 10 uM treated 2 hrs before LPS challenge measured after 24 hrs by ELISA (reference value: 38.3 +/- 3.3 pg/ml); format: functional
RAW264.7 [6] = experiment: Antiinflammatory activity in mouse RAW264.7 cells assessed as inhibition of LPS-induced IL-6 release at 10 uM treated 2 hrs before LPS challenge measured after 12 hrs by ELISA (reference value: 13.9 +/- 2.6 pg/ml); format: functional
RAW264.7 [7] = experiment: Antiinflammatory activity in mouse RAW264.7 cells assessed as inhibition of LPS-induced TNF-alpha release at 10 uM treated 2 hrs before LPS challenge measured by ELISA; format: functional, cell-based; settings: TDE = time-dependent effect
RAW264.7 [8] = experiment: Antiinflammatory activity in mouse RAW264.7 cells assessed as inhibition of LPS-induced IL-6 release at 10 uM treated 2 hrs before LPS challenge measured after 24 hrs by ELISA (reference value: 45.1 +/- 5.6 pg/ml); format: functional
RAW264.7 [9] = experiment: Antiinflammatory activity in mouse RAW264.7 cells assessed as inhibition of LPS-induced TNF-alpha release at 10 uM treated 2 hrs before LPS challenge measured after 6 hrs by ELISA (reference value: 5.9 +/- 0.5 pg/ml); format: functional
RAW264.7 [10] = experiment: Antiinflammatory activity in mouse RAW264.7 cells assessed as inhibition of LPS-induced IL-6 release at 10 uM treated 2 hrs before LPS challenge measured after 6 hrs by ELISA (reference value: 7.2 +/- 0.9 pg/ml); format: functional
[11] = Cytotoxicity against mouse RAW264.7 cells assessed as cell viability at 10 uM after 48 hrs by MTT assay relative to control; format: cell-based; settings: read-out: Activity; procedure, shortened: as §1
[12] = molecular target: T1, Peroxisome proliferator-activated receptor gamma (Mus musculus) (UniProt P37238); experiment: Inhibition of PPARgamma in mouse RAW264.7 cells assessed as inhibition of LPS-induced p38 MAPK phosphorylation at 10 uM after 4 hrs by Western blot analysis in presence of PPARgamma antagonist GW9662; format: cell-based
T1 sequence (whole entry): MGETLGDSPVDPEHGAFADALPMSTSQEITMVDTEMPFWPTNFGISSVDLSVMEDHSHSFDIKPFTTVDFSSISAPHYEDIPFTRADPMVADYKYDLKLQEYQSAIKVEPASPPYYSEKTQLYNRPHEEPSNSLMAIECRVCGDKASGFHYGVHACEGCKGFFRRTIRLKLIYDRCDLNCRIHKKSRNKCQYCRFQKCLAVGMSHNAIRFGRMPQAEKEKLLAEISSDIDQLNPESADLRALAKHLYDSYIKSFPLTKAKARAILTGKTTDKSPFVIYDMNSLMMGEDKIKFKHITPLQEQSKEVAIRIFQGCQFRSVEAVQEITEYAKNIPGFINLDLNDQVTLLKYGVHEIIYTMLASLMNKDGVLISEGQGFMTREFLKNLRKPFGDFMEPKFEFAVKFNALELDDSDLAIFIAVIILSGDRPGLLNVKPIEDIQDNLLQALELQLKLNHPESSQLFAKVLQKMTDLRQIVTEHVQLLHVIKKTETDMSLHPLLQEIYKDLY
Procedure, shortened: (§2)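 RAW264.7 cells at 2 × 10^6 per well, cultured 18 h, then given fresh medium with compounds plus 500 ng/mL LPS for 4 h, with GW9662 at 5 where included. Lysates clarified at 14,000 × g, protein by BCA, equal loads on SDS-PAGE. Blots blocked in 5% milk/TBST, primary antibodies 1:1000 overnight, secondary 1:1000 90 min, ECL detection. Means ± SD (n = 3).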

[13] = molecular target: T1, Peroxisome proliferator-activated receptor gamma (Mus musculus); experiment: Inhibition of PPARgamma in mouse RAW264.7 cells assessed as inhibition of LPS-induced p38 MAPK phosphorylation at 10 uM after 4 hrs by Western blot analysis; format: cell-based; procedure, shortened: as §2
[14] = molecular target: T1, Peroxisome proliferator-activated receptor gamma (Mus musculus); experiment: Inhibition of PPARgamma in mouse RAW264.7 cells assessed as inhibition of LPS-induced JNK phosphorylation at 10 uM after 4 hrs by Western blot analysis in presence of PPARgamma antagonist GW9662; format: cell-based; procedure, shortened: as §2
[15] = molecular target: T1, Peroxisome proliferator-activated receptor gamma (Mus musculus); experiment: Inhibition of PPARgamma in mouse RAW264.7 cells assessed as inhibition of LPS-induced IkappaBalpha phosphorylation at 10 uM after 4 hrs by Western blot analysis in presence of PPARgamma antagonist GW9662; format: cell-based; procedure, shortened: as §2
[16] = molecular target: T1, Peroxisome proliferator-activated receptor gamma (Mus musculus); experiment: Inhibition of PPARgamma in mouse RAW264.7 cells assessed as inhibition of LPS-induced IkappaBalpha phosphorylation at 10 uM after 4 hrs by Western blot analysis; format: cell-based; procedure, shortened: as §2
[17] = molecular target: T1, Peroxisome proliferator-activated receptor gamma (Mus musculus); experiment: Inhibition of PPARgamma in mouse RAW264.7 cells assessed as inhibition of LPS-induced NF-kappaB 65 phosphorylation at 10 uM after 4 hrs by Western blot analysis; format: cell-based; procedure, shortened: as §2
[18] = molecular target: T1, Peroxisome proliferator-activated receptor gamma (Mus musculus); experiment: Inhibition of PPARgamma in mouse RAW264.7 cells assessed as inhibition of LPS-induced NF-kappaB 65 phosphorylation at 10 uM after 4 hrs by Western blot analysis in presence of PPARgamma antagonist GW9662; format: cell-based; procedure, shortened: as §2
[19] = molecular target: T1, Peroxisome proliferator-activated receptor gamma (Mus musculus); experiment: Inhibition of PPARgamma in mouse RAW264.7 cells assessed as inhibition of LPS-induced ERK1/2 phosphorylation at 10 uM after 4 hrs by Western blot analysis; format: cell-based; procedure, shortened: as §2
[20] = molecular target: T1, Peroxisome proliferator-activated receptor gamma (Mus musculus); experiment: Inhibition of PPARgamma in mouse RAW264.7 cells assessed as inhibition of LPS-induced ERK1/2 phosphorylation at 10 uM after 4 hrs by Western blot analysis in presence of PPARgamma antagonist GW9662; format: cell-based; procedure, shortened: as §2
[21] = molecular target: T1, Peroxisome proliferator-activated receptor gamma (Mus musculus); experiment: Inhibition of PPARgamma in mouse RAW264.7 cells assessed as inhibition of LPS-induced JNK phosphorylation at 10 uM after 4 hrs by Western blot analysis; format: cell-based; procedure, shortened: as §2

Compound: O=C(Nc1ccccc1)c1cc([N+](=O)[O-])ccc1Cl
- viability at 48 h, 5 µM [1]: 101%

Compound: O=C1O/C(=C\c2ccc(OCc3ccccn3)cc2)C(Cl)=C1Cl
- inhibition at 10 µM (RAW264.7 [2]): 16.3%

Compound: CCOc1cc(/C=C2\OC(=O)C(Br)=C2Br)ccc1OCc1ccccn1
- inhibition at 10 µM (RAW264.7 [2]): 42.2%

Compound: O=C1O/C(=C\c2ccc(OCCc3ccccn3)cc2)C(Br)=C1Br
- inhibition at 10 µM (RAW264.7 [2]): 38%

Compound: CCOc1cc(/C=C2\OC(=O)C(Cl)=C2Cl)ccc1OCc1ccccn1
- inhibition at 10 µM (RAW264.7 [2]): 36.8%

Compound: COc1ccc2c(c1)c(CC(=O)O)c(C)n2C(=O)c1ccc(Cl)cc1 [INDOMETHACIN]
- Activity (RAW264.7 [3]): 612.6 pg/mL
- inhibition (RAW264.7 [4]): tde
- Activity (RAW264.7 [5]): 1242 pg/mL
- Activity (RAW264.7 [6]): 2989.6 pg/mL
- inhibition (RAW264.7 [7]): tde
- Activity (RAW264.7 [8]): 7645.9 pg/mL
- Activity (RAW264.7 [9]): 366.5 pg/mL
- Activity (RAW264.7 [10]): 2313.5 pg/mL
- viability at 48 h, 10 µM [11]: 101%
- inhibition at 10 µM (RAW264.7 [2]): 31.3%

Compound: CCc1ccc(CCOc2ccc(/C=C3\OC(=O)C(Br)=C3Br)cc2OC)nc1
- Activity (RAW264.7 [3]): 575.6 pg/mL
- inhibition [12]: inactive
- inhibition (RAW264.7 [4]): tde
- inhibition [13]: Active
- inhibition [14]: inactive
- inhibition [15]: inactive
- Activity (RAW264.7 [5]): 1110.5 pg/mL
- Activity (RAW264.7 [6]): 2528.4 pg/mL
- inhibition (RAW264.7 [7]): tde
- Activity (RAW264.7 [8]): 6360 pg/mL
- inhibition [16]: Active
- inhibition [17]: Active
- Activity (RAW264.7 [9]): 347.1 pg/mL
- Activity (RAW264.7 [10]): 1705.9 pg/mL
- inhibition [18]: inactive
- viability at 48 h, 10 µM [11]: 98.1%
- inhibition at 10 µM (RAW264.7 [2]): 75.8%
- inhibition [19]: Active
- inhibition [20]: inactive
- inhibition [21]: Active

Compound: O=C1O/C(=C\c2ccc(OCc3ccccn3)cc2)C(Br)=C1Br
- inhibition at 10 µM (RAW264.7 [2]): 29.2%

Compound: COc1cc(/C=C2\OC(=O)C(Br)=C2Br)ccc1OCCc1ccccn1
- inhibition at 10 µM (RAW264.7 [2]): 54.7%

Compound: Cc1nc(C)c(COc2ccc(/C=C3\SC(=O)NC3=O)cc2)nc1C
- inhibition at 10 µM (RAW264.7 [2]): 19.3%

Compound: CCOc1cc(/C=C2\OC(=O)C(Br)=C2Br)ccc1OCCc1ccccn1
- inhibition at 10 µM (RAW264.7 [2]): 62.9%

Compound: CCc1ccc(CCOc2ccc(/C=C3\OC(=O)C(Cl)=C3Cl)cc2)nc1
- inhibition at 10 µM (RAW264.7 [2]): 40.8%

Compound: Cc1nc(C)c(COc2ccc(/C=C3\OC(=O)C(Br)=C3Br)cc2)nc1C
- inhibition at 10 µM (RAW264.7 [2]): 30.1%
